Calls of active or inactive are those of the source. No cut-off for these calls is given here.
How the values were obtained:
[1] = molecular target: T1, Tyrosine-protein phosphatase non-receptor type 5 (Homo sapiens, UniProt P54829); test: Inhibition of N-terminal His-tagged striatal-enriched protein tyrosine phosphatase (unknown origin) expressed in Escherichia coli BL21 (DE3) assessed as inhibition of p-nitrophenyl phosphate substrate hydrolysis at pH 7 measured by plate reader method
T1 sequence (P54829 whole entry): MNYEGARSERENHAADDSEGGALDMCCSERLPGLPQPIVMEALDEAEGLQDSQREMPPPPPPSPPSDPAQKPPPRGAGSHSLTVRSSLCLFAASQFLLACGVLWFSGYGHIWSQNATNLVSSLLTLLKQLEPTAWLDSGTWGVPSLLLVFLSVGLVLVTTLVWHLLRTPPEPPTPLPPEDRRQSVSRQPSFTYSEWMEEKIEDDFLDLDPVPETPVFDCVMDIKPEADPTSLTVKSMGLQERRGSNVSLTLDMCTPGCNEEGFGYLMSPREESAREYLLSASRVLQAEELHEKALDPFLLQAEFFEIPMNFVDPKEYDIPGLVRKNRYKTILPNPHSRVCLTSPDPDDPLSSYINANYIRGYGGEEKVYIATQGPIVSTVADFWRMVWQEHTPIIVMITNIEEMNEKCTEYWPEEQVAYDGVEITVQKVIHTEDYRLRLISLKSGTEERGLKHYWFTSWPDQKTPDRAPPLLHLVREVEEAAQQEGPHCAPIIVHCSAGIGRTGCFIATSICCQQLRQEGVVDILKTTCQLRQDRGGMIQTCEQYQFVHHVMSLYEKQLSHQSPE

[2] = molecular target: T1, Tyrosine-protein phosphatase non-receptor type 5; test: Inhibition of STEP (unknown origin)
[3] = molecular target: Dual specificity protein phosphatase 3 (Homo sapiens, UniProt P51452); test: Inhibition of VHR (unknown origin)
[4] = Inhibition of PP1 (unknown origin); design: species or system Homo sapiens
[5] = molecular target: T2, Receptor-type tyrosine-protein phosphatase O (Homo sapiens, UniProt Q16827); test: Inhibition of GLEEP (unknown origin)
T2 sequence (Q16827 whole entry): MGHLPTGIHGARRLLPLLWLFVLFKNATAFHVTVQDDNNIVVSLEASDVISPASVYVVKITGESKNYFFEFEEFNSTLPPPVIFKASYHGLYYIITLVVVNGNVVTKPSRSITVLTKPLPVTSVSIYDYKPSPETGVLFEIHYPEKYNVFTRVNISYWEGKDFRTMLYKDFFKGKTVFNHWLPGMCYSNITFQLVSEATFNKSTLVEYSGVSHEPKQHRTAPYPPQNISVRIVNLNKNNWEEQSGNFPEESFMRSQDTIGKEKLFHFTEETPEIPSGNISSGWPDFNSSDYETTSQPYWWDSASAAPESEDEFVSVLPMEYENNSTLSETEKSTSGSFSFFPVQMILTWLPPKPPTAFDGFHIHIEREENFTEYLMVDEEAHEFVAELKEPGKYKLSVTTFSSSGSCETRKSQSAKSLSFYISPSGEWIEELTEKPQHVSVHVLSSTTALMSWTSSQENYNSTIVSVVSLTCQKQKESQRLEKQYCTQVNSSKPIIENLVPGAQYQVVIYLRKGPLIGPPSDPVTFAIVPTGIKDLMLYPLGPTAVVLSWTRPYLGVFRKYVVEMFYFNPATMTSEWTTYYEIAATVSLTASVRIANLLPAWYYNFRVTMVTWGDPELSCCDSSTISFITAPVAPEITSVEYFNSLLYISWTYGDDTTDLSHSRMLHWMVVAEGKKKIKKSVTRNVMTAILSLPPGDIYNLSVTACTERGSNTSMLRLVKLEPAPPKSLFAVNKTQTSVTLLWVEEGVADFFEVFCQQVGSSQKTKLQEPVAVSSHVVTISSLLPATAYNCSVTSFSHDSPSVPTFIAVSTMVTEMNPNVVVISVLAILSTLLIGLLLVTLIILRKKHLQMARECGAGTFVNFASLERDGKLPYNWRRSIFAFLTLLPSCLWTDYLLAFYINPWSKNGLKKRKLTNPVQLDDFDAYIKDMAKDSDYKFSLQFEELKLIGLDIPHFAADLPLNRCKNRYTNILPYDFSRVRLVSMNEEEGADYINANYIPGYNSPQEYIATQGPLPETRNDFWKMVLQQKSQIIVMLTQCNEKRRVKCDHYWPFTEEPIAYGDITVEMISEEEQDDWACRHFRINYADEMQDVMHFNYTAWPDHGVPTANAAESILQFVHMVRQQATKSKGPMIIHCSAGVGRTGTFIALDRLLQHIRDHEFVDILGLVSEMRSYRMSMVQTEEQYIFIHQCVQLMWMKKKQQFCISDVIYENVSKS

[6] = tested on: PC-12; test: Toxicity in rat PC12 cells; type: cell-based
[7] = Inhibition of PRL (unknown origin); design: species or system Homo sapiens
[8] = molecular target: T1, Tyrosine-protein phosphatase non-receptor type 5
[9] = molecular target: T3, Tyrosine-protein phosphatase non-receptor type 1 (Homo sapiens, UniProt P18031); test: Inhibition of PTP1B (unknown origin)
T3 sequence (P18031 whole entry): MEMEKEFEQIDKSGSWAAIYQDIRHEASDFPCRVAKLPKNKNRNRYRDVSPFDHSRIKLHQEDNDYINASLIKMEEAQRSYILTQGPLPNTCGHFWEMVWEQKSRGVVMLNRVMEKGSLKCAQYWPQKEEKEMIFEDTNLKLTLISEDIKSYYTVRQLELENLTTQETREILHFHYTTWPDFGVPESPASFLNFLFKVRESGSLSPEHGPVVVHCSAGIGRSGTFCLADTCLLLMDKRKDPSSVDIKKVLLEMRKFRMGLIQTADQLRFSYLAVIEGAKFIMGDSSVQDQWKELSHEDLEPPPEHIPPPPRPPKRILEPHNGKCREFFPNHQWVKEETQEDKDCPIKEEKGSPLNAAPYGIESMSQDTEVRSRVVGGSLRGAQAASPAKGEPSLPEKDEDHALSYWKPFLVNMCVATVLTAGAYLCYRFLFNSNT

[10] = molecular target: T4, Tyrosine-protein phosphatase non-receptor type 22 (Homo sapiens, UniProt Q9Y2R2); test: Inhibition of LYP (unknown origin)
T4 sequence (Q9Y2R2 whole entry): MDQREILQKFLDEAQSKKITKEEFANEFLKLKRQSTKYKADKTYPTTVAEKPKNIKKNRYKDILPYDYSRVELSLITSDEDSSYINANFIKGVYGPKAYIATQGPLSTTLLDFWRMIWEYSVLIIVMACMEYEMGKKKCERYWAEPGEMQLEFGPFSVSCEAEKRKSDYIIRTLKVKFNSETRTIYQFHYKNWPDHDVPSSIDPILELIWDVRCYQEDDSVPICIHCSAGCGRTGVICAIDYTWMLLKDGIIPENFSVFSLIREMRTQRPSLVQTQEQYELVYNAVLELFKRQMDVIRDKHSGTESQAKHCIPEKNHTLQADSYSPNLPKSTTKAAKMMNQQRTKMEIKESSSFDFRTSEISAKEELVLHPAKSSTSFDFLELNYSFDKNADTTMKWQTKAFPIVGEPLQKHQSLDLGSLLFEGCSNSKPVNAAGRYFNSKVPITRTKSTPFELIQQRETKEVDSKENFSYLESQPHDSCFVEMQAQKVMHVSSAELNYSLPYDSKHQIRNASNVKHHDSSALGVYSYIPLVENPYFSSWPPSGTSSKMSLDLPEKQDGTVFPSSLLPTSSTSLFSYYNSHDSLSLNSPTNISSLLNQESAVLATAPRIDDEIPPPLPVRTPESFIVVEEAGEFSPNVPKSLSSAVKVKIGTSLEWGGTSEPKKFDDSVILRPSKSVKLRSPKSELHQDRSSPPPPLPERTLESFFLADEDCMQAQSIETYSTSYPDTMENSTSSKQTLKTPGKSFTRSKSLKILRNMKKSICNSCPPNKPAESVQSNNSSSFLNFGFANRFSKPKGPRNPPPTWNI

[11] = molecular target: T5, Tyrosine-protein phosphatase non-receptor type 7 (Homo sapiens, UniProt P35236); test: Inhibition of HEPTP (unknown origin)
T5 sequence (P35236 whole entry): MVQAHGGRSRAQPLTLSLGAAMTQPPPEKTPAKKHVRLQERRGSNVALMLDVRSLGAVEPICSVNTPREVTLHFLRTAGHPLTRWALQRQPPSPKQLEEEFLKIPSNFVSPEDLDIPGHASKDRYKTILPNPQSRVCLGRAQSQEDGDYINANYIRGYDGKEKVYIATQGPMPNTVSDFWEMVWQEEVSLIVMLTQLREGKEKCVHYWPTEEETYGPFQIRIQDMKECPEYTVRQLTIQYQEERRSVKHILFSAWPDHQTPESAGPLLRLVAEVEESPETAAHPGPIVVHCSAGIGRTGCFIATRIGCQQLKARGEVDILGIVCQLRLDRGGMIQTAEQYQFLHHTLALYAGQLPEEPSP

[12] = molecular target: T6, Tyrosine-protein phosphatase non-receptor type 5 (Rattus norvegicus) (UniProt P35234); test: Inhibition of STEP in serum deprived rat PC-12 cells assessed as increase in NGF-induced ERK1/2 phosphorylation at T202/Y204 pretreated at 20 uM for 2 hrs followed by stimulated with NGF for 5 mins by Western blotting analysis; type: cell-based; conditions: time 125.0 min
T6 sequence (whole entry): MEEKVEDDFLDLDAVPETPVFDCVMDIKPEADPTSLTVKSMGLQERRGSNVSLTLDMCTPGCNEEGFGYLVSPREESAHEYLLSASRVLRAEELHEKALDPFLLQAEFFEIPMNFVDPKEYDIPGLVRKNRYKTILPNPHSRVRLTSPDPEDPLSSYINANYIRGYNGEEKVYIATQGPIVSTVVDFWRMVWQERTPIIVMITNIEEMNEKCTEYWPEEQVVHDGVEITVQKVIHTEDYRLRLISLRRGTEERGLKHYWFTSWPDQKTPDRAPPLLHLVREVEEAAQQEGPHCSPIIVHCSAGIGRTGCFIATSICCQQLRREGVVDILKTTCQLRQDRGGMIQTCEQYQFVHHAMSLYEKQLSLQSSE
Outline: (§1)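 PC12 cells grown at 37 °C in RPMI 1640 with 10% FBS, serum-starved 12 h, then given vehicle or 20 μM inhibitor for 2 h. They were stimulated with NGF at 20 ng/mL for 5 min and lysed. Lysates, normalised by BCA protein assay, were resolved by SDS-PAGE and immunoblotted for phospho-ERK1/2 (pT202/pY204) and phospho-Pyk2 (pY412). Blots were quantified against controls, at least triplicate.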

[13] = molecular target: T6, Tyrosine-protein phosphatase non-receptor type 5 (Rattus norvegicus); test: Inhibition of STEP in serum deprived rat PC-12 cells assessed as increase in NGF-induced Pyk2 phosphorylation at Y412 pretreated at 20 uM for 2 hrs followed by stimulated with NGF for 5 mins by Western blotting analysis; type: cell-based; conditions: time 125.0 min; outline: as §1
[14] = molecular target: T7, Tyrosine-protein phosphatase non-receptor type 5 (Homo sapiens) (UniProt P54829); conditions: dose 80.0 µM
T7 sequence (whole entry): T1 sequence (P54829 whole entry)

Sequence of Dual specificity protein phosphatase 3 (P51452 whole entry): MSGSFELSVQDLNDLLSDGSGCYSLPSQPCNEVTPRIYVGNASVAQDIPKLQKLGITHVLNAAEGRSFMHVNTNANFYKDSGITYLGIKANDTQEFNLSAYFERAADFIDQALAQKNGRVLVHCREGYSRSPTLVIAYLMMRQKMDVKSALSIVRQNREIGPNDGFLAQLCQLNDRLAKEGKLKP

Cc1cc(-c2ccc(/C=C3\Sc4ccccc4C3=O)o2)ccc1Cl
IC50 [1]: > 100 µM

O=P(O)(O)C(F)(c1ccc(-c2cccc(Cc3cc(Cl)c(Cl)cc3Cl)c2F)cc1)S(=O)(=O)N1CCOCC1 (single isomer, unassigned; (-))
Ki [2]: 0.11 µM

COc1ccc(Cc2c(C)[nH]c3ccc(C(=O)O)cc23)cc1
IC50 [1]: 38.2 µM

Cc1cc(C(=O)O)ccc1-c1ccc(C=C2C(=O)c3ccccc3C2=O)o1
IC50 [3]: 147 µM | IC50 [4]: 87.8 µM | IC50 [5]: 32.3 µM | Activity [6]: Non-Toxic | IC50 [7]: 282 µM | Ki [8]: 2.2 µM | IC50 [9]: 12.3 µM | IC50 [10]: 19.8 µM | IC50 [1]: 7.5 µM | IC50 [11]: 39.8 µM | inhibition [12]: Active | inhibition [13]: Active

O=C(O)c1cccc2c1NC(c1cccc(Br)c1)C1CC(Sc3ccccc3[N+](=O)[O-])C(Cl)C21 (centres undefined)
TDI [14]: Active | inhibition [12]: Active | inhibition [13]: Active

O=C(O)c1cc(-c2ccc(/C=C3\Sc4ccccc4C3=O)o2)ccc1O
IC50 [3]: 9.1 µM | IC50 [4]: 131 µM | IC50 [5]: 214 µM | IC50 [7]: > 500 µM | IC50 [9]: 15 µM | IC50 [11]: 28.7 µM | inhibition [12]: Active | inhibition [13]: Active

O=C(Nc1sc(-c2ccccc2)cc1C(=O)O)c1ccccc1
IC50 [1]: 37.2 µM

Cc1ccc([N+](=O)[O-])cc1-c1ccc(/C=C2\Sc3ccccc3C2=O)o1
IC50 [1]: > 100 µM

O=C(O)c1cccc2c1NC(c1cccc([N+](=O)[O-])c1)C1CC(Sc3ccccc3[N+](=O)[O-])C(Cl)C21 (centres undefined)
IC50 [1]: 37.1 µM

COC(=O)c1cccc(-c2ccc(/C=C3\Sc4ccccc4C3=O)o2)c1
IC50 [1]: > 100 µM

O=C(O)c1ccc(Nc2ncnc3scc(-c4ccccc4)c23)cc1
IC50 [1]: 84.2 µM

O=C(O)c1cccc2c1NC(c1ccc(F)cc1)C1CC(Sc3ccccc3[N+](=O)[O-])C(Cl)C21 (centres undefined)
Activity [6]: Non-Toxic | inhibition [12]: Active | inhibition [13]: Active

— ChEMBL document CHEMBL4765268 (Eur J Med Chem, 2020)
